Experimental data taken from ChEMBL document CHEMBL4308843, “Identification of ABX-1431, a Selective Inhibitor of Monoacylglycerol Lipase and Clinical Candidate for Treatment of Neurological Disorders” (J Med Chem, 2018).
Calls of active or inactive are those of the source. The rule behind the calls is not given here.

What was measured:
[1] = test system: Mus musculus; experiment: In vivo inhibition of CES1c in po dosed ICR mouse brain measured 4 hrs post dose in presence of FP-Rh probe by gel-based ABPP assay; format: functional
Summary of the method: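 Male ICR mice, 6–12 weeks old, given single oral doses (0.5–32 mg/kg, n = 3) in PEG400:ethanol:PBS (7/2/1 v/v/v) at 5 mL/kg. Brains were removed 4 h later and one hemisphere processed for gel-based ABPP. Proteome was labeled with FP-Rh (1 µM, 30 min) and read by in-gel fluorescence relative to vehicle.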

[2] = organism: Canis lupus familiaris; experiment: Inhibition of MGLL in dog brain membrane homogenates at 0.001 to 10 uM preincubated for 30 mins followed by FP-Rh addition after 30 mins by gel-based ABPP assay; format: cell membranes
Summary of the method: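 Brain membrane homogenates (1 mg/mL protein) were preincubated with 0.001-10 µM inhibitor or DMSO for 30 min at 37°C, then labelled with 1 µM FP-Rh for 30 min at 25°C. Reactions were quenched in SDS-PAGE loading buffer, run on 10% gels and scanned in-gel. MGLL band intensities were normalised to DMSO (100%).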

[3] = target: Cytochrome P450 3A5 (Homo sapiens, UniProt P20815); experiment: Inhibition of recombinant human CYP3A5; format: ADME
Sequence of Cytochrome P450 3A5 (P20815 whole entry): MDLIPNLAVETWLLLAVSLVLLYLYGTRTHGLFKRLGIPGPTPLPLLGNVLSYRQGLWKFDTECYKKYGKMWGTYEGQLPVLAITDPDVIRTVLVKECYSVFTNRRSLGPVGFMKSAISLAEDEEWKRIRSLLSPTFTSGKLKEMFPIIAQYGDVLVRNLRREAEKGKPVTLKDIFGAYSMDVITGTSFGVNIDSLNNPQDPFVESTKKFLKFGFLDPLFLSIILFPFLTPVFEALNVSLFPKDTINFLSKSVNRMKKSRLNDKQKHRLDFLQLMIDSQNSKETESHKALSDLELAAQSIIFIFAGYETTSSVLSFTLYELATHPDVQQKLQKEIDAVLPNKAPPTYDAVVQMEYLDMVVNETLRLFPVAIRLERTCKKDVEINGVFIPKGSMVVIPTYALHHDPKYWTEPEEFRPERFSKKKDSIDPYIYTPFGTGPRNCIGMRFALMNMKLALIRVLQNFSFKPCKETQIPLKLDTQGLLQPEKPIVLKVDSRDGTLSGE

[4] = Stability in Sprague-Dawley rat plasma; format: ADME, cell-free
[5] = test system: Rattus norvegicus; experiment: Effect on spontaneous locomotor activity in Sprague-Dawley rat assessed as locomotor counts at 10 mg/kg, po monitored over 10 mins period; format: ADME, organism-based; settings: in vivo
Summary of the method: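 Male Sprague Dawley rats (175–200 g) received vehicle (0.5% methylcellulose) or 10 mg/kg orally. Four hours later, spontaneous locomotor frequency was recorded for 10 min in a vibration-sensing Laboras cage system; n = 10 per group.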

[6] = target: Cytochrome P450 2D6 (Homo sapiens, UniProt P10635); experiment: Inhibition of recombinant human CYP2D6; format: ADME
Sequence of Cytochrome P450 2D6 (P10635 whole entry): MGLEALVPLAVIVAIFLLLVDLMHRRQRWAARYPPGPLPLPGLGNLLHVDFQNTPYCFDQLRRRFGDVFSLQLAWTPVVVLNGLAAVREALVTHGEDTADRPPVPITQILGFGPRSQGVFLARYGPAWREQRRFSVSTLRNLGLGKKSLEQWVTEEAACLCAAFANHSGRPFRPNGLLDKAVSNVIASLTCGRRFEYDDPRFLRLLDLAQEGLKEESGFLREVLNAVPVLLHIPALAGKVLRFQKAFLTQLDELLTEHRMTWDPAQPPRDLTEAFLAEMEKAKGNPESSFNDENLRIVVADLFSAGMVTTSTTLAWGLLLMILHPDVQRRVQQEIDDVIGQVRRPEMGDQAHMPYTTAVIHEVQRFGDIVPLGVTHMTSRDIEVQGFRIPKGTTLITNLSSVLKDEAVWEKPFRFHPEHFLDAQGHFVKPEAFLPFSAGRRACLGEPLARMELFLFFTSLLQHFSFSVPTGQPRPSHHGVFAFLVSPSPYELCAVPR

[7] = Oral bioavailability in Beagle dog at 1 mg/kg by LC-MS analysis; format: ADME, organism-based, Canis lupus familiaris; settings: in vivo
Summary of the method: (§1)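 Male beagle dogs (n = 3 per route), 10–12 months old, were dosed at 1 mg/kg iv or po in PEG400/ethanol/PBS (7/2/1), fasted overnight to 2 h post-dose. Peripheral venous blood was sampled to 24 h into K2EDTA and plasma frozen at −80 °C. Plasma was quantified by HPLC-MS/MS, with noncompartmental analysis.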

[8] = Half life in Beagle dog at 1 mg/kg, iv by LC-MS analysis; format: ADME, organism-based, Canis lupus familiaris; settings: in vivo; summary of the method: as §1
[9] = target: T1, Monoglyceride lipase (Rattus norvegicus) (UniProt Q8R431); experiment: Inhibition of MGLL in rat brain membrane homogenates at 0.001 to 10 uM preincubated for 30 mins followed by FP-Rh addition after 30 mins by gel-based ABPP assay; format: cell membranes
T1 sequence (whole entry): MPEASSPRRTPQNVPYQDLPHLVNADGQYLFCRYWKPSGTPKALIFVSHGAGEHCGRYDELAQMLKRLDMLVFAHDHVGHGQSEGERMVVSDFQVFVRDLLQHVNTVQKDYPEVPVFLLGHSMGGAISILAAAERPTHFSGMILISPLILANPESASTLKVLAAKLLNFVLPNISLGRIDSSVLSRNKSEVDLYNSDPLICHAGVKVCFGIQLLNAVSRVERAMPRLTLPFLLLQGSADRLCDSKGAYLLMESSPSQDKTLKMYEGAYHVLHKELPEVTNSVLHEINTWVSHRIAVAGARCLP
Summary of the method: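 Brain protein homogenates (1 mg/mL) treated with compound 0.001–10 µM or DMSO, 30 min at 37°C, then 1 µM FP-Rh (MGLL) or HT-01 (ABHD6), 30 min at 25°C.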

[10] = Cmax in Sprague-Dawley rat at 5 mg/kg, po by LC-MS analysis; format: ADME, organism-based; parameters: dose 5 mg/kg, route oral; settings: in vivo
Summary of the method: (§2)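 Rats (n = 3 per route) were dosed at 1 mg/kg iv (70% PEG400 in HPBCD/saline) or 5 mg/kg po (70% PEG400 in 0.5% CMC/saline), fasted overnight to 4 h post-dose. Jugular-catheter blood (~100 µL) was sampled to 24 h into 400 µL acetonitrile to stop esterases. Samples were quantified by HPLC-MS/MS, with noncompartmental analysis.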

[11] = Clearance in Sprague-Dawley rat at 1 mg/kg, iv or 5 mg/kg, po by LC-MS analysis; format: ADME, organism-based; settings: in vivo; summary of the method: as §2
[12] = test system: Rattus norvegicus; experiment: In vivo inhibition of MGLL in po dosed Sprague-Dawley rat brain assessed as increase in 2-AG measured at 4 hrs post dose by LC-MS/MS analysis; format: functional, organism-based
Summary of the method: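 Male Sprague Dawley rats, 6–12 weeks old, single oral doses 0.03–10 mg/kg in 0.5% methylcellulose, 5 mL/kg. Killed 4 h post-dose; forebrain section (~100–200 mg) from one hemisphere analysed for 2-AG by LC-MS/MS.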

[13] = test system: Rattus norvegicus; experiment: Antinociceptive activity in po dosed Sprague-Dawley rat brain assessed as inhibition of CES1c activity measured after 4 hrs post dose in presence of FP-Rh probe by gel-based ABPP assay; format: functional
Summary of the method: (§3)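 Male Sprague Dawley rats, 6–12 weeks old, given single oral doses (0.03–10 mg/kg) in 0.5% methylcellulose at 5 mL/kg. Brains were taken 4 h post-dose and forebrain sections excised from one hemisphere. Brain proteome was labeled with FP-Rh (1 µM, 30 min) and analyzed by SDS-PAGE with in-gel fluorescence. Band intensity was normalized to vehicle.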

[14] = test system: Mus musculus; experiment: In vivo inhibition of ABHD6 in ICR mouse brain at 25 mg/kg, po measured at 4 hrs post dose in presence of FP-Rh probe by gel-based ABPP assay; format: functional, organism-based
[15] = Volume of distribution at steady state in Sprague-Dawley rat at 1 mg/kg, iv or 5 mg/kg, po by LC-MS analysis; format: ADME, organism-based; settings: in vivo, read-out: Vdss; summary of the method: as §2
[16] = test system: Mus musculus; experiment: In vivo inhibition of MGLL in po dosed ICR mouse brain assessed as increase in 2-AG measured at 4 hrs post dose by LC-MS/MS analysis; format: functional, organism-based
Summary of the method: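 Male ICR mice, 6–12 weeks old, single oral gavage 0.5–32 mg/kg in PEG400:ethanol:PBS (7/2/1), 5 mL/kg, n = 3. Killed at 4 h; one brain hemisphere for gel-based ABPP with FP-Rh (MGLL band quantified), the other for 2-AG by LC-MS/MS.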

[17] = target: Cytochrome P450 2C9 (Homo sapiens, UniProt P11712); experiment: Inhibition of recombinant human CYP2C9; format: ADME
Sequence of Cytochrome P450 2C9 (P11712 whole entry): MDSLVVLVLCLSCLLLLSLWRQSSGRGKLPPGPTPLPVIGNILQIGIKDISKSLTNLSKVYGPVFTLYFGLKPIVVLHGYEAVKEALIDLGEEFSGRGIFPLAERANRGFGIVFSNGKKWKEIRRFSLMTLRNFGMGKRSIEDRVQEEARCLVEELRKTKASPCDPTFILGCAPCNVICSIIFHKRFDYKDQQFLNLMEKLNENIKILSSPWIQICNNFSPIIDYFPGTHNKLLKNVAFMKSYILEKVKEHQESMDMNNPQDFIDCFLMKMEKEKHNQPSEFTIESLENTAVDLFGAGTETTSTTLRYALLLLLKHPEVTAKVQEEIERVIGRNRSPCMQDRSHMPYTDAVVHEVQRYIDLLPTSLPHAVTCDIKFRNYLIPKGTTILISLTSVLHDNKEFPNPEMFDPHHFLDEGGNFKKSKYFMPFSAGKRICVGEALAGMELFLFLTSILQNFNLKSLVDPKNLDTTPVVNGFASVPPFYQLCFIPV

[18] = target: Cytochrome P450 3A4 (Homo sapiens, UniProt P08684); experiment: Inhibition of recombinant human CYP3A4; format: ADME
Sequence of Cytochrome P450 3A4 (P08684 whole entry): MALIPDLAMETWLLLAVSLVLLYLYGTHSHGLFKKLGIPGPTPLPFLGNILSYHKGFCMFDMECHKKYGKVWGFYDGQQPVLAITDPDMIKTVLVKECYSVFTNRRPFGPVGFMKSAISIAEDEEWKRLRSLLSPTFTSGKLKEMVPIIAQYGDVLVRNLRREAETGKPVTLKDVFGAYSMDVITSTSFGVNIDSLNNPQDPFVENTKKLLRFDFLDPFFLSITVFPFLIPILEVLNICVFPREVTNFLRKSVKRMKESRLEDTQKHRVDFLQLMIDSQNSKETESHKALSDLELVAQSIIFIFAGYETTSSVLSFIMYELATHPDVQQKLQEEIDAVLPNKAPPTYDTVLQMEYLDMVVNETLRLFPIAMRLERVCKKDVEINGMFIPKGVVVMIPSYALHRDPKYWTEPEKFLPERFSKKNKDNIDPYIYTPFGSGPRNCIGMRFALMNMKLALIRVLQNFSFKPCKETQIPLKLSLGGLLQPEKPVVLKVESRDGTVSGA

[19] = test system: Mus musculus; experiment: In-vivo inhibition of MGLL in ICR mouse brain assessed as target engagement at 5 mg/kg, po measured 4 hrs post dose by gel-based ABPP assay relative to control; format: functional; parameters: scale not given: the % may be the effect or the level left
Summary of the method: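 Mice received a single 5 mg/kg oral gavage dose. Whole brains were collected 4 h post-dose and target engagement was read by gel-based ABPP with FP-Rh probe.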

[20] = test system: Rattus norvegicus; experiment: Antinociceptive activity in po dosed Sprague-Dawley rat brain assessed as inhibition of ABHD6 activity measured after 4 hrs post dose in presence of FP-Rh probe by gel-based ABPP assay; format: functional; summary of the method: as §3
[21] = Cmax in Beagle dog at 1 mg/kg, po by LC-MS analysis; settings: in vivo
[22] = Inhibition of BCRP (unknown origin) at 10 uM; format: ADME; settings: human

O=C(OC(C(F)(F)F)C(F)(F)F)N1CCN(Cc2ccc(C(F)(F)F)cc2N2CCCC2)CC1 [ELCUBRAGISTAT]
ED50 [1]: 32 mg/kg
inhibition [2]: Active
IC50 [3]: > 50 µM
Stability [4]: Unstable
Activity [5]: Non-Toxic
IC50 [6]: 6.5 µM
bioavailability [7]: 57%
half-life [8]: 6.1 h
inhibition [9]: Active
Cmax [10]: 688 nM
clearance [11]: 14.7 mL/min/kg
inhibition [12]: Dose-dependent effect
ED50 [13]: 1.2 mg/kg
inhibition [14]: Active
Vd [15]: 3.2 L/kg
inhibition [16]: Dose-dependent effect
IC50 [17]: > 50 µM
IC50 [18]: > 50 µM
Activity [19]: 100%
ED50 [20]: 2.9 mg/kg
Cmax [21]: 777 nM
inhibition (INH) [22]: Not Active
